Results from ChEMBL document CHEMBL4138155, “Design, synthesis and biochemical evaluation of novel multi-target inhibitors as potential anti-Parkinson agents” (Eur J Med Chem, 2018).

Legend:
[1] = target: T1, Amine oxidase [flavin-containing] A (Homo sapiens, UniProt P21397); assay: Inhibition of recombinant human MAO-A using kynuramine as substrate after 20 mins by fluorescence assay
T1 sequence (P21397 whole entry): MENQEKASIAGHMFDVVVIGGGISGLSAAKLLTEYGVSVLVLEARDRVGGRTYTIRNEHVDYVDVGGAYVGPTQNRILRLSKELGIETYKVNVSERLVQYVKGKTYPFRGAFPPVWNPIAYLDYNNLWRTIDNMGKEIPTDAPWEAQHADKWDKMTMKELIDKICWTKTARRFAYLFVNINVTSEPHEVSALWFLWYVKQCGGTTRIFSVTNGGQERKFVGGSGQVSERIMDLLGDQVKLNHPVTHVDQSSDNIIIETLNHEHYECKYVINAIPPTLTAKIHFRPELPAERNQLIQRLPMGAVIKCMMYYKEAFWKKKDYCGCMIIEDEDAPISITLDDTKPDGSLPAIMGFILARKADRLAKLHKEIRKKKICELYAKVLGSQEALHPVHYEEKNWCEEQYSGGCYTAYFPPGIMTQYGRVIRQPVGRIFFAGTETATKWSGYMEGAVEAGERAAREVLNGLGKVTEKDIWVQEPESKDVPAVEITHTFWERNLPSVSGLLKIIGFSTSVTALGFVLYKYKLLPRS

[2] = target: T2, Amine oxidase [flavin-containing] B (Homo sapiens, UniProt P27338)
T2 sequence (P27338 whole entry): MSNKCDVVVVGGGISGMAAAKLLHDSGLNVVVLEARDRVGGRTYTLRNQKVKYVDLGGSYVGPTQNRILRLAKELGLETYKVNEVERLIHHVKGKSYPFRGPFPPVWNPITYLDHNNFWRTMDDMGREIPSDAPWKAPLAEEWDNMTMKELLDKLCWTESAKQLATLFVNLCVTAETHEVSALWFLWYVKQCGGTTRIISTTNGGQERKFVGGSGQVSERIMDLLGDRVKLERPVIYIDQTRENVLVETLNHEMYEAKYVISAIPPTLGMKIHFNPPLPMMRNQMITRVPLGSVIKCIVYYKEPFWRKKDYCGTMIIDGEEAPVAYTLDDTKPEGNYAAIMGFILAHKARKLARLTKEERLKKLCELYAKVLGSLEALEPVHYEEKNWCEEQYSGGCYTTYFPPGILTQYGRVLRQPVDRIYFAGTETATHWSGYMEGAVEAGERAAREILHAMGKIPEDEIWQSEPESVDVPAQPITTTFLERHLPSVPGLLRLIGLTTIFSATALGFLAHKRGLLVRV

[3] = target: Cholinesterase (Equus caballus) (UniProt P81908); assay: Inhibition of horse serum BuChE at 3 uM using butyrylthiocholine iodide as substrate preincubated for 15 mins followed by substrate addition measured after 10 mins by spectrophotometry based-Ellman's method
[4] = Antioxidant activity assessed as total antioxidant capacity after 90 mins by phosphomolybdenum method; format: functional
How it was run: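 Sample combined with reagent of 0.6 M sulphuric acid, 28 mM sodium phosphate and 4 mM ammonium molybdate; heated 90 min at 95 °C, absorbance at 695 nm. EC50 = concentration giving absorbance 0.5; trolox as reference.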

[5] = Antioxidant activity assessed as ferric ion reducing activity using Fe3+-TPTZ after 30 mins by FRAP assay; format: functional
How it was run: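 FRAP reagent: acetate buffer (0.3 M, pH 3.6), TPTZ (10 mM) in 40 mM HCl and FeCl3 (20 mM), 10:1:1 v/v/v. Sample added, 30 min at room temperature, absorbance at 593 nm. Expressed as EC50.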

[6] = Antioxidant activity assessed as cupric ion reducing activity after 30 mins by CUPRAC assay; format: functional
How it was run: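 Sample mixed with CuCl2 (10 mM), neocuproine (7.5 mM) and NH4Ac buffer (1 M, pH 7.0) stock reagents; blank lacks CuCl2. Absorbance at 450 nm after 30 min at room temperature, blank subtracted. Expressed as EC50.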

[7] = Antioxidant activity assessed as DPPH radical scavenging activity after 30 mins; format: functional
How it was run: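 Sample added to 0.004% DPPH in methanol, kept 30 min in the dark at room temperature, absorbance read at 517 nm. IC50 taken as the concentration scavenging 50% of DPPH radicals; trolox as reference.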

[8] = Antioxidant activity assessed as ABTS radical scavenging activity measured after 12 to 16 hrs; format: functional
How it was run: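 ABTS radical cation generated from 7 mM ABTS with 2.45 mM potassium persulphate, 12-16 h dark at room temperature, then diluted with methanol to A734 0.700 ± 0.02. Sample mixed with ABTS solution, 30 min at room temperature, absorbance read at 734 nm. IC50 = concentration scavenging 50% of radicals; trolox reference.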

[9] = target: T2, Amine oxidase [flavin-containing] B; assay: Reversible inhibition of recombinant human MAO-B assessed as residual activity at 4 times IC50 using kynuramine as substrate pre-incubated for 15 mins followed by 2 fold dilution of compound for 24 hrs and subsequent substrate addition measured after 20 mins by fluorescence assay relative to control
[10] = target: T2, Amine oxidase [flavin-containing] B; assay: Competitive inhibition of recombinant human MAO-B using kynuramine as substrate pre-incubated for 15 mins followed by 2 fold compound dilution for 24 hrs and subsequent substrate addition measured after 20 mins by Lineweaver-Burk plot analysis
How it was run: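 20 min at 37 °C, NaOH stop, 4-hydroxyquinoline fluorescence read. Six Lineweaver-Burk plots; Ki from x-intercept of slope versus inhibitor concentration.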

[11] = target: T2, Amine oxidase [flavin-containing] B; assay: Inhibition of recombinant human MAO-B assessed as residual activity at 4 times IC50 using kynuramine as substrate pre-incubated for 15 mins substrate addition measured after 20 mins by fluorescence assay relative to control

Chain of Cholinesterase (Equus caballus) (P81908 whole entry): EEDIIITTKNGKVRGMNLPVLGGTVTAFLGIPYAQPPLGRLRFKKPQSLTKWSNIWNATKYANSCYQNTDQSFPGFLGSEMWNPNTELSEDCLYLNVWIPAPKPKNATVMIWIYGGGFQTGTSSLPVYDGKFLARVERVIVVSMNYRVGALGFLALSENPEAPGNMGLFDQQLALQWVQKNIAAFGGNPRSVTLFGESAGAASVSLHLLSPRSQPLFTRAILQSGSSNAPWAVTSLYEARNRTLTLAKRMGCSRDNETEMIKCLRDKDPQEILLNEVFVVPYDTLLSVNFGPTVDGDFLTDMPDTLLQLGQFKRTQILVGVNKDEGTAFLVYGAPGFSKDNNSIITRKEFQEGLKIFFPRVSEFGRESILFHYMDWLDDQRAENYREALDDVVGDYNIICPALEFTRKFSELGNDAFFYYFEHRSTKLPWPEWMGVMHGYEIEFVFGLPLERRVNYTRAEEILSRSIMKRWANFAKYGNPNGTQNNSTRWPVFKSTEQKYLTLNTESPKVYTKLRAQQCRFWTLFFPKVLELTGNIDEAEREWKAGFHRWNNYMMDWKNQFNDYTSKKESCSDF

Structure (SMILES) | IC50 [1] | IC50 [2] | inhibition [3] | EC50 [4] | EC50 [5] | EC50 [6] | IC50 [7] | IC50 [8] | Activity [9] | Ki [10] | Activity [11]
CCCC/C(CC)=N\Nc1nc(-c2cccc([N+](=O)[O-])c2)cs1 | 6.03 µM | 0.182 µM | 10% | 1560 µM | 410 µM | 550 µM | 1260 µM | 1040 µM | – | – | –
C/C(=N/Nc1nc(-c2cccc([N+](=O)[O-])c2)cs1)C1CCCCC1 | 29.1 µM | 0.0072 µM | 6.22% | 1190 µM | 670 µM | 610 µM | 1350 µM | 1050 µM | – | – | –
O=[N+]([O-])c1cccc(-c2csc(NN=C3CCCCCCC3)n2)c1 | 1.82 µM | 0.01 µM | 7.64% | 1220 µM | 390 µM | 440 µM | 1280 µM | 1090 µM | – | – | –
CC1CCC(=NNc2nc(-c3cccc([N+](=O)[O-])c3)cs2)CC1 (stereo not given) | 4.25 µM | 0.237 µM | 4.87% | 1130 µM | 390 µM | 390 µM | 1180 µM | 1090 µM | – | – | –
CC/C(C)=N\Nc1nc(-c2cccc([N+](=O)[O-])c2)cs1 | 20.5 µM | 0.351 µM | 12.1% | 1650 µM | 420 µM | 580 µM | 1180 µM | 1040 µM | – | – | –
O=[N+]([O-])c1cccc(-c2csc(NN=C3CCCCC3)n2)c1 | 2.56 µM | 0.047 µM | 8.41% | 1430 µM | 330 µM | 320 µM | 1200 µM | 1100 µM | – | – | –
O=[N+]([O-])c1cccc(-c2csc(NN=C3CCCC3)n2)c1 | 3.46 µM | 0.095 µM | 12.4% | 1340 µM | 400 µM | 510 µM | 1180 µM | 1100 µM | – | – | –
CCC/C(CC)=N\Nc1nc(-c2cccc([N+](=O)[O-])c2)cs1 | 4.86 µM | 0.189 µM | 11% | 1250 µM | 390 µM | 530 µM | 1230 µM | 1040 µM | – | – | –
O=[N+]([O-])c1cccc(-c2csc(NN=C3CCCCCC3)n2)c1 | 1.59 µM | 0.0086 µM | 7.11% | 1230 µM | 420 µM | 410 µM | 1220 µM | 1070 µM | – | – | –
CCC/C(C)=N\Nc1nc(-c2cccc([N+](=O)[O-])c2)cs1 | 38 µM | 0.055 µM | 5.16% | 1200 µM | 450 µM | 550 µM | 1200 µM | 1040 µM | – | – | –
CCCC/C(C)=N\Nc1nc(-c2cccc([N+](=O)[O-])c2)cs1 | 6.33 µM | 0.118 µM | 11.3% | 1460 µM | 370 µM | 520 µM | 1180 µM | 1060 µM | – | – | –
C=CCC/C(C)=N\Nc1nc(-c2cccc([N+](=O)[O-])c2)cs1 | 3.99 µM | 0.101 µM | 6.35% | 1150 µM | 330 µM | 460 µM | 1210 µM | 1040 µM | – | – | –
CCC(CC)=NNc1nc(-c2cccc([N+](=O)[O-])c2)cs1 | 24.3 µM | 0.053 µM | 7.45% | 1100 µM | 340 µM | 460 µM | 1130 µM | 1040 µM | – | – | –
CCCCCC/C(C)=N\Nc1nc(-c2cccc([N+](=O)[O-])c2)cs1 | 10.9 µM | 0.626 µM | 9.54% | 1240 µM | 390 µM | 530 µM | 1150 µM | 1110 µM | – | – | –
COc1ccc2c3c1O[C@H]1C[C@@H](O)C=C[C@@]31CCN(C)C2 | – | – | 13.6% | – | – | – | – | – | – | – | –
C/C(=N/Nc1nc(-c2cccc([N+](=O)[O-])c2)cs1)C1CC1 | 2.66 µM | 0.0053 µM | 12.8% | 1470 µM | 470 µM | 530 µM | 1260 µM | 1060 µM | 91% | 0.0073 µM | 46%
C/C(CC(C)C)=N/Nc1nc(-c2cccc([N+](=O)[O-])c2)cs1 | 4.41 µM | 0.012 µM | 8.98% | 1130 µM | 420 µM | 570 µM | 1350 µM | 1050 µM | – | – | –
Cc1c(C)c2c(c(C)c1O)CCC(C)(C(=O)O)O2 (stereo not given) [TROLOX] | – | – | – | 1130 µM | 160 µM | 240 µM | 400 µM | 660 µM | – | – | –
CC(C)=NNc1nc(-c2cccc([N+](=O)[O-])c2)cs1 | 1.07 µM | 0.716 µM | 12.8% | 1750 µM | 340 µM | 510 µM | 1160 µM | 1070 µM | – | – | –
